Like-named read-outs stand apart in the source and are kept apart here.
Legend:
[1] = biological target: T1, His-Ste14p (yeast Icmt) (Saccharomyces cerevisiae, UniProt P32584); format: biochemical; conditions: pH 7.5, 30 °C; for Vmax: pmol of methyl groups transferred to substrate; for Vmax / Km: crude membrane preparations, 20 μM [14C]SAM, 100 mM Tris-HCl, 30 min, liquid scintillation counting; for Km: read-out: Km(app), apparent values (single SAM concentration, membrane suspension); for Vmax/Km: catalytic efficiency, from Vmax and apparent Km, crude membranes
T1 sequence (P32584 1-239): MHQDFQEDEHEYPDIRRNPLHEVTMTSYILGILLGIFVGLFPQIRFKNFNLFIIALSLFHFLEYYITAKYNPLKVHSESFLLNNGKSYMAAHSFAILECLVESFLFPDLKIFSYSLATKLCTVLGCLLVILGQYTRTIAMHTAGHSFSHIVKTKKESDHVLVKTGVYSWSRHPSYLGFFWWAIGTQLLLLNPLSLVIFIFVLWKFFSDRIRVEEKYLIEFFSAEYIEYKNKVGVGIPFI
Summary of the method: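 Membranes from yeast strain CH2704 overexpressing His-Ste14p: 100 000g pellet resuspended in 10 mM Tris-HCl pH 7.5, stored at −80 °C. Reaction: membranes plus substrate, 20 μM [14C]SAM (50–60 mCi/mmol), 100 mM Tris-HCl pH 7.5, 30 °C for 30 min. Stopped with 1 M NaOH/1% SDS; base-labile [14C]methyl diffused onto filter over scintillant, rt for 2.5 h, then counted. Km apparent: single SAM level, peptide partitions into membranes.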

[2] = biological target: T1, His-Ste14p (yeast Icmt); conditions: cited from earlier work
[3] = test system: His-Ste14p (crude membranes); format: binding, Saccharomyces cerevisiae; conditions: 16 in competition with 17, 5 to 200 μM
Summary of the method: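 Crude membranes (100 μg) from a Δste14 yeast strain overexpressing His-Ste14p, in 10 mM Tris-HCl pH 7.5, preincubated with increasing competitor peptide; diazirine photoprobe then added, 4 °C for 5 min. Irradiated at 365 nm, 30 min on ice. Solubilized in RIPA/10% SDS; neutravidin-agarose pulldown 2 h at 4 °C, three washes, eluted in SDS sample buffer at 65 °C for 30 min. 12% SDS-PAGE, α-Ste14p immunoblot (1:500).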

| Vmax [1] | Compound | Km [1] | Vmax/Km ([2]; catalytic efficiency, previously reported) | Vmax ([2]; pmol of methyl groups transferred to substrate, previously reported) | Km ([2]; read-out: Km(app), apparent values, previously reported) | Vmax/Km [1] | Vmax ([1]; listed as diazirine-containing peptide) | site of photolabeling, inferred from competition [3] |
| --- | --- | --- | --- | --- | --- | --- | --- | --- |
| 217 ± 3 pmol min^–1 mg^–1 | Biotin-Peg4-K(5-Fam)YIIKGVFWDPAC(C5-m-BP)-OH [compound 19] | 27.8 ± 1 µM | – | – | – | – | – | – |
| – | CC(=O)N[C@@H](CSC/C=C(\C)CC/C=C(\C)CCC=C(C)C)C(=O)O [AFC, N-acetyl-S-farnesyl-L-cysteine] | – | 54 pmol min^–1 mg^–1 μM^–1 | 870 ± 15 pmol min^–1 mg^–1 | 15.9 ± 0.9 µM | – | – | – |
| 1919 ± 30 pmol min^–1 mg^–1 | Biotin-Peg4-YIIKGVFWDPAC(Fr)-OH [compound 17] | – | – | – | – | 157 pmol min^–1 mg^–1 μM^–1 | – | – |

| Compound | Vmax [1] | Km [1] | Vmax/Km ([2]; catalytic efficiency, previously reported) | Vmax ([2]; pmol of methyl groups transferred to substrate, previously reported) | Km ([2]; read-out: Km(app), apparent values, previously reported) | Vmax/Km [1] | Vmax ([1]; listed as diazirine-containing peptide) | site of photolabeling, inferred from competition [3] |
| --- | --- | --- | --- | --- | --- | --- | --- | --- |
| Biotin-Peg4-K(5-Fam)YIIKGVFWDPAC(C10-Diazirine)-OH [compound 16] | 947 ± 4 pmol min^–1 mg^–1 | 6.6 ± 0.2 µM | – | – | – | 143 pmol min^–1 mg^–1 μM^–1 | 947 pmol min^–1 mg^–1 | labeling the substrate binding site of His-Ste14p |

Source: article PMC3985442 (The Journal of Organic Chemistry, 2014)
